Assay results from ChEMBL document CHEMBL5608261, “Pharmacophore Establishment and Optimization of Saturated 1,6-Naphthyridine-Fused Quinazolinones that Inhibit Meningoencephalitis-Causing Naegleria fowleri” (J Med Chem, 2024).
Converted amounts (≈) assume the structure as drawn.

What was measured:
Naegleria fowleri [1] = assay: Anti-ameobic activity against Naegleria fowleri Nf69 (ATCC 30215) trophozoites assessed as inhibition of amoeba growth incubated for 48 hrs by CellTiter-Glo assay; assay type: functional, organism-based
Procedure, shortened: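 Axenic Nf69 trophozoites were seeded at 1 × 10^4 cells/mL in Nelson's complete medium with 10% heat-inactivated FBS. Compound was added at 20 to 0.375 μM (lower ranges for very potent compounds), with vehicle controls, for 48 h at 37 °C and 5% CO2. CellTiter-Glo luminescence gave % growth inhibition versus controls, and triplicate means were fitted to dose–response curves for EC50.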

[2] = Kinetic solubility of compound at pH 7.4 incubated for 24 hrs by HPLC analysis; assay type: physicochemical; conditions: buffer; for solubility kinetic at 24 h: pH 7.4, read-out: Kinetic_solubility; for Kinetic_solubility: pH 7.4, 24 h
SH-SY5Y = assay: (§1) Cytotoxicity against human SH-SY5Y cells assessed as reduction in cell viability incubated for 72 hrs by CellTiter-Glo assay; assay type: toxicity, cell-based; conditions: sh-sy5y, 72 h
Procedure, shortened: (§2)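 SH-SY5Y cells at 2000 per well attached overnight at 37 °C. Compound from 20 mM DMSO stocks was added in triplicate as a dose series starting at 20 μM, with doxorubicin as positive control.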

[3] = Metabolic stability in CD-1 mouse liver microsomes assessed as half-life incubated for 60 mins by LC-MS/MS analysis; assay type: ADME, Microsome; conditions: 1 h
Procedure, shortened: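 Half-life measured in CD-1 mouse liver microsomes with NADPH over a 60 min exposure.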

[4] = Selectivity index, ratio of CC50 for cytotoxicity against human SH-SY5Y cells to EC50 for anti-amoebic activity against Naegleria fowleri Nf69 (ATCC 30215) assessed as inhibition of amoeba growth; assay type: toxicity, cell-based; conditions: for selectivity ratio: SH-SY5Y cells, read-out: Ratio CC50/EC50
[5] = as §1; assay type: toxicity, cell-based; conditions: SH-SY5Y cells; procedure, shortened: as §2
Naegleria fowleri [6] = assay: Anti-ameobic activity against Naegleria fowleri Nf69 (ATCC 30215) trophozoites infected in female CD-1 mouse model assessed as survival rate at 5 mg/kg, ip pre-infected for 48 hrs from day 0 followed by once daily compound administration from day 2 to day 6 and measured on day 14 post-infection relative to control; assay type: functional; conditions: 312 h, time 13 day
Procedure, shortened: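 Female CD-1 mice (n = 6/group) were infected intranasally with Nf69 trophozoites on day 0. After a 48 h establishment period, they received IP dosing at 5 mg/kg once daily for 5 days, alongside a vehicle-only infected control group. Survival was followed for 14 days with Kaplan–Meier analysis. Survivor brain tissue was cultured for amoeba, and survival counted only mice whose brains were free of amoeba.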

[7] = Protein binding in CD-1 mouse plasma assessed as free fraction incubated for 4 hrs by equilibrium dialysis based LC-MS/MS analysis; assay type: ADME, cell-free
[8] = Protein binding in CD-1 mouse plasma incubated for 4 hrs by equilibrium dialysis based LC-MS/MS analysis; assay type: ADME, cell-free; conditions: CD-1, mouse, read-out: PPB (converted)
[9] = Stability in CD-1 mouse plasma assessed as half-life measured upto 120 mins by LC-MS analysis; assay type: ADME, cell-free; conditions: 2 h
[10] = Metabolic stability in human liver microsomes assessed as half-life; assay type: ADME, Microsome
Naegleria fowleri [11] = assay: Anti-ameobic activity against Naegleria fowleri TY (ATCC 30107) trophozoites assessed as inhibition of amoeba growth incubated for 48 hrs by CellTiter-Glo assay; assay type: functional, organism-based
Procedure, shortened: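 TY strain (ATCC 30107) trophozoites, seeded at 1 × 10^4 cells/mL, were exposed 48 h (37 °C, 5% CO2) to vehicle or compound, with concentrations initially 20 to 0.375 μM. CellTiter-Glo luminescence gave % growth inhibition versus controls. EC50 was fit from triplicate runs (n = 3, ± SEM).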

[12] = Naegleria fowleri, Nf69 (ATCC 30215), 48 h

Structure (SMILES)	EC50 (Naegleria fowleri [1]; [12])	solubility kinetic at 24 h [2]	CC50 (SH-SY5Y)	t1/2 [3]	selectivity ratio [4]	EC50 (Naegleria fowleri [1])	Ratio CC50/EC50 [4]	other results
COc1cc2nc3n(c(=O)c2cc1C#N)CC[C@@H]1[C@@H]3CCCN1CC1COC1 (racemic)	120 nM	136 µM (≈ 51.7 µg/mL)	> 20000 nM	104.6 min	> 167	–	–	–
CN1CCC[C@@H]2c3nc4cc(Cl)c(Cl)cc4c(=O)n3CC[C@H]21	–	–	7800 nM	6.1 min	–	86 nM	90.7	Kinetic_solubility ([2]; 24 h): 98.2 µM
O=c1c2cc(Cl)c(Cl)cc2nc2n1CC[C@@H]1[C@@H]2CCCN1CC1COC1 (racemic)	6 nM	–	> 20000 nM	109 min	> 33000	–	–	Kinetic_solubility [2]: 40 µM
CN1CCC[C@@H]2c3nc4ccc(C(F)(F)F)cc4c(=O)n3CC[C@H]21 (racemic)	–	159 µM (≈ 53.6 µg/mL)	–	21.2 min	–	1100 nM	> 18.2	CC50 at 72 h [5]: > 20000 nM
CN1CCC[C@@H]2c3nc4cc(Cl)c(Cl)cc4c(=O)n3CC[C@H]21 (racemic)	–	138 µM (≈ 46.7 µg/mL)	–	–	> 100	200 nM	–	CC50 at 72 h [5]: > 20000 nM
C[C@@H]1[C@H](O)[C@@H](C)/C=C/C=C/C=C/C=C/C=C/C=C/C=C/[C@H](O[C@@H]2O[C@H](C)[C@@H](O)[C@H](N)[C@@H]2O)C[C@@H]2O[C@](O)(C[C@@H](O)C[C@@H](O)[C@H](O)CC[C@@H](O)C[C@@H](O)CC(=O)O[C@H]1C)C[C@H](O)[C@H]2C(=O)O [AMPHOTERICIN B]	–	–	–	–	–	–	–	survival at 5 mg/kg (Naegleria fowleri [6]): 17%
O=c1c2cc(Cl)c(Cl)cc2nc2n1CC[C@@H]1[C@@H]2CCCN1CCO (racemic)	20 nM	–	> 20000 nM	83.1 min	–	–	–	Kinetic_solubility [2]: < 10 µM
COc1cc2nc3n(c(=O)c2cc1Cl)CC[C@@H]1[C@@H]3CCCN1CC1COC1 (racemic)	–	–	5000 nM	> 145 min	–	29 nM	172	Kinetic_solubility ([2]; 24 h): 198 µM
COc1cc2nc3n(c(=O)c2cc1Cl)CC[C@@H]1[C@@H]3CCCN1CCN1CCCC1 (racemic)	740 nM	172 µM (≈ 71.7 µg/mL)	> 20000 nM	> 145 min	> 27	–	–	–
CN1CCC[C@@H]2c3nc4ccc(C(F)(F)F)cc4c(=O)n3CC[C@H]21	–	–	–	10.9 min	–	250 nM	> 80	Kinetic_solubility ([2]; 24 h): 109 µM
CN1CCC[C@@H]2c3nc4ccc(Cl)cc4c(=O)n3CC[C@H]21 (racemic)	–	187 µM (≈ 56.8 µg/mL)	–	18.5 min	–	1000 nM	> 20	CC50 at 72 h [5]: > 20000 nM
COc1cc2nc3n(c(=O)c2cc1Cl)CC[C@@H]1[C@@H]3CCCN1CC1CC1 (racemic)	23 nM	76.1 µM (≈ 28.5 µg/mL)	1000 nM	12.6 min	43.5	–	–	–
COc1cc2nc3n(c(=O)c2cc1Cl)CC[C@@H]1[C@@H]3CCCN1CCN1CCOCC1 (racemic)	520 nM	43.1 µM (≈ 18.7 µg/mL)	> 20000 nM	29.8 min	> 38.5	–	–	–
CN1CCC[C@@H]2c3nc4ccc(Cl)cc4c(=O)n3CC[C@H]21	–	–	> 20000 nM	11.5 min	–	280 nM	> 71.4	Kinetic_solubility ([2]; 24 h): 129 µM
COc1cc2nc3n(c(=O)c2cc1Cl)CC[C@@H]1[C@@H]3CCCN1CCOC(C)C (racemic)	110 nM	65.7 µM (≈ 26.7 µg/mL)	2500 nM	3.1 min	22.7	–	–	–
O=c1c2cc(Cl)c(Cl)cc2nc2n1CC[C@@H]1[C@@H]2CCCN1CCN1CCOCC1 (racemic)	11 nM	–	> 20000 nM	75.2 min	–	–	–	Kinetic_solubility [2]: 206 µM
COc1cc2nc3n(c(=O)c2cc1Cl)CC[C@@H]1[C@@H]3CCCN1Cc1cccnc1 (racemic)	120 nM	3.8 µM (≈ 1.56 µg/mL)	> 20000 nM	–	> 167	–	–	–
COc1cc2nc3n(c(=O)c2cc1Cl)CC[C@@H]1[C@@H]3CCCN1CC1CCC1 (racemic)	15 nM	4.6 µM (≈ 1.78 µg/mL)	640 nM	3.8 min	42.7	–	–	–
COc1cc2nc3n(c(=O)c2cc1Cl)CC[C@@H]1[C@@H]3CCCN1CC1COC1	–	29.1 µM (≈ 11.3 µg/mL)	> 20000 nM	75.6 min	–	490 nM	> 40.8	fraction unbound at 4 h [7]: 0.26; fraction unbound at 4 h [8]: 0.26; t1/2 [9]: > 289 min; t1/2 [10]: 80.3 min; EC50 (Naegleria fowleri [11]): 470 nM
